Assays:
[1] = test system: Nan-Iav(∆697-C); assay type: cell-based, Halyomorpha halys; settings: 1 mM Ca2+, Δ C-ter (Iav∆(697-986))
[2] = test system: Nan-IavW701A; assay: Whole-cell electrophysiology, Nan-IavW701A; assay type: cell-based, Halyomorpha halys; settings: 1 mM Ca2+
[3] = test system: Nan-IavY325A; assay type: binding, Halyomorpha halys
[4] = test system: Drosophila Nan-Iav; settings: cited from earlier work
[5] = test system: stink bug Nan-Iav; assay type: binding, Halyomorpha halys
[6] = molecular target: stink bug Nan-Iav; set-up: species or system Halyomorpha halys; settings: read-out: [3H]-AP binding Kd
[7] = molecular target: Nan only, WT; assay: [3H]-AP binding to Nan-only membranes, WT; set-up: species or system Halyomorpha halys; settings: read-out: [3H]-AP binding Kd
How it was run: (§1)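 Nan expressed in HEK293S GnTI- suspension cells (1–1.5 M/mL) by 3% (v/v) baculovirus, ~1 day at 37 °C then 48 h at 25 °C. Membranes were made by sonication and spun at 300 × g 10 min then 50,000 × g 2 h. Saturation binding used 60–100 µg membranes with [3H]-AP in pH 7.4 HEPES binding buffer (CaCl2, MgCl2, 0.0025% Tween-20), 3 h at room temperature. Samples were filtered on 0.1% PEI-treated filters, washed thrice with ice-cold buffer, and counted by scintillation. Nonspecific binding was set with 500-fold excess unlabeled AP.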

[8] = test system: Nan only, Y172A; assay: [3H]-AP binding to Nan-only membranes, Y172A; set-up: species or system Halyomorpha halys; settings: NanY172A
How it was run: as §1

[9] = molecular target: Nan only, Y177A; assay: [3H]-AP binding to Nan-only membranes, Y177A; set-up: species or system Halyomorpha halys
How it was run: as §1

[Ca+2] [Ca^2+]
% inhibition of inward current [1]: ~ 10% | % inhibition of inward current [2]: ~ 10%

NC(=O)c1cccnc1 [NAM, nicotinamide]
NAM binding (in words) [3]: eliminated NAM binding | EC50 [4]: 14000 nM

CC1=NNC(=O)N(/N=C/c2cccnc2)C1 [PM, pymetrozine]
binding mode versus [3H]-AP [5]: competitive binding

C[C@]1(COC(=O)C2CC2)[C@@H]2C[C@H](O)[C@@]3(C)Oc4cc(-c5cccnc5)oc(=O)c4[C@H](O)[C@@H]3[C@@]2(C)CC[C@@H]1OC(=O)C1CC1 [[^3H]-AP]
Kd [6]: 0.017 nM | Kd [7]: 0.089 nM | higher [3H]-AP Kd compared to WT Nan [8]: 7.5 fold | [3H]-AP binding Kd [9]: lacks measurable binding

— PMC12808645 (Nature Communications, 2025)
